Results: ChEMBL document CHEMBL2321796, “Synthesis of 8-hydroxyquinoline derivatives as novel antitumor agents” (ACS Med Chem Lett, 2013)
In brackets after ≈: the same amount, converted by molar mass. Activity calls are given as the source filed them. No cut-off for these calls is given here.

Assays:
K562 [1] = assay: Cytotoxicity against human K562 cells at 50 ug/ml after 48 hrs by MTS assay relative to control; type: functional
Procedure, shortened: (§1)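 Single-concentration screen at 50 μg/mL against T-47D and K562 cells, activity expressed relative to a vehicle control set at 100. Means ± SDs from triplicated experiments.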

T47D [2] = assay: Cytotoxicity against human T47D cells at 50 ug/ml after 48 hrs by MTS assay relative to control; type: functional; procedure, shortened: as §1
Hep 3B2 = assay: Antitumor activity against human Hep3B cells xenografted in athymic nude mouse assessed as disappearance of tumor at 10 mg/kg, ip qd for 8 days; type: functional, organism-based; design: dose 10 mg/kg; conditions: in the assay text read “for 9 days” for “for 8 days”
Procedure, shortened: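 Subcutaneous Hep3B hepatocellular carcinoma xenografts in athymic nude mice, five per group, vehicle control group. Dosing 10 mg/kg/day by daily intraperitoneal injection, 9 days. Tumor volume (mm3) followed, given as mean + SD, Student's t test. Vital organs examined by hematoxylin and eosin histology.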

[3] = Cytotoxicity against human Hep3B cells after 48 hrs by MTS assay; type: functional, Hep 3B2
Procedure, shortened: (§2)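 MTS assay on cancer cell lines and nontumor NIH3T3 cells. MTS50 is the concentration giving 50% reduction of MTS signal versus control. Dose-response tests run in triplicate over three independent experiments, means ± SDs against vehicle control.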

[4] = Solubility of the compound in physiological saline; type: physicochemical; conditions: buffer
[5] = Down regulation of CCL5 gene expression in human KYSE-150 cells at 8.5 ug/ml after 48 hrs; type: functional, cell-based
Procedure, shortened: (§3)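 KYSE150 esophageal cancer cells treated with 8.5 μg/mL for 48 h alongside a vehicle control. Total RNA extracted and gene expression change expressed as percent change in detection signal versus control.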

MDA-MB-231 [6] = assay: Induction of morphological changes in human MDA-MB-231 cells at 50 ug/ml; type: functional, cell-based
K562 [7] = assay: Inhibition of colony formation in human K562 cells at 50 ug/ml after 24 hrs by anchorage-dependent clonogenicity assay; type: functional, cell-based
Procedure, shortened: (§4)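 Anchorage-dependent clonogenicity assay on K562 and T47D cells. Treatment at 50 μg/mL for 24 h, then colony formation scored as percent inhibition versus vehicle control.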

A549 = assay: Cytotoxicity against human A549 cells after 48 hrs by MTS assay; type: functional; procedure, shortened: as §2
T47D [8] = assay: Cytotoxicity against human T47D cells after 48 hrs by MTS assay; type: functional; procedure, shortened: as §2
SK-HEP1 = assay: Cytotoxicity against human SKHEP1 cells after 48 hrs by MTS assay; type: functional; procedure, shortened: as §2
K562 [9] = assay: Cytotoxicity against human K562 cells after 48 hrs by MTS assay; type: functional; procedure, shortened: as §2
[10] = Cytotoxicity against mouse NIH/3T3 cells after 48 hrs by MTS assay; type: cell-based, NIH3T3; conditions: read-out: MTS50; procedure, shortened: as §2
Mus musculus [11] = assay: Toxicity in human Hep3B cells xenografted athymic nude mouse assessed as changes in histological appearance of vital organs at 10 mg/kg, ip qd for 8 days by ematoxylin and eosin staining; type: organism-based, Hep 3B2; design: dose 10 mg/kg, route intraperitoneal; conditions: in vivo, 192 h
Procedure, shortened: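 Human Hep3B hepatocellular carcinoma cells grown as subcutaneous xenografts in athymic nude mice, five per group, given daily intraperitoneal injection at 10 mg/kg/day alongside vehicle controls. After 8 days of treatment, vital organs were collected, stained with hematoxylin and eosin, and examined for tissue damage at the histological level.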

T47D [12] = assay: Inhibition of colony formation in human T47D cells at 50 ug/ml after 24 hrs by anchorage-dependent clonogenicity assay; type: functional, cell-based; procedure, shortened: as §4
Mus musculus [13] = assay: Toxicity in human Hep3B cells xenografted athymic nude mouse assessed as mortality at 10 mg/kg, ip qd for 8 days; type: organism-based, Hep 3B2; design: dose 10 mg/kg, route intraperitoneal; conditions: in vivo, 192 h
Procedure, shortened: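 Athymic nude mice bearing subcutaneous human Hep3B hepatocellular carcinoma xenografts, five per group, received 10 mg/kg/day intraperitoneally once daily, with a vehicle-treated control group. Deaths were recorded over the treatment period.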

T47D [14] = assay: Ratio of CDDP IC50 to compound IC50 for human T47D cells; type: functional
T47D [15] = assay: Induction of morphological changes in human T47D cells at 50 ug/ml; type: functional, cell-based
Hs-578T [16] = assay: Cytotoxicity against human Hs578T cells after 48 hrs by MTS assay; type: functional; procedure, shortened: as §2
Hs-578T [17] = assay: Induction of morphological changes in human Hs578T cells at 50 ug/ml; type: functional, cell-based
MDA-MB-231 [18] = assay: Cytotoxicity against human MDA-MB-231 cells after 48 hrs by MTS assay; type: functional; procedure, shortened: as §2
SAOS-2 = assay: Cytotoxicity against human Saos2 cells after 48 hrs by MTS assay; type: functional; procedure, shortened: as §2
[19] = Up-regulation of CLGN gene expression in human KYSE-150 cells at 8.5 ug/ml after 48 hrs; type: functional, cell-based; procedure, shortened: as §3

Compound `N#Cc1ccc2cccc(O)c2n1` has an Activity (K562 [1]) of 23.08% and an Activity (T47D [2]) of 72.92%.
With `O=Cc1ccc2cccc(O)c2n1` the Activity (Hep 3B2) was “Active”, the MTS50 [3] was 6.25 µg/mL and the solubility [4] was “Insoluble”. The Activity [5] was 53.4%, the Activity (MDA-MB-231 [6]) was “Active” and the inhibition (K562 [7]) was “Dose-dependent effect”. For the same compound, the MTS50 (A549) was over 50 µg/mL, the MTS50 (T47D [8]) was 12.5 µg/mL and the MTS50 (SK-HEP1) was 12.5 µg/mL. The MTS50 (K562 [9]) was 12.5 µg/mL, the CC50 at 48 h [10] was 7 µg/mL (≈ 40.4 µM) and the Activity (Mus musculus [11]) was “Non-toxic”. The inhibition (T47D [12]) was “Dose-dependent effect”, the Activity (K562 [1]) was 7% and the Activity (Mus musculus [13]) was “Non-toxic”. The “Ratio IC50” value (T47D [14]) was 4, the Activity (T47D [15]) was “Active” and the Activity (T47D [2]) was 8.37%. For the same compound, the MTS50 (Hs-578T [16]) was 12.5 µg/mL, the Activity (Hs-578T [17]) was “Active” and the MTS50 (MDA-MB-231 [18]) was 12.5 µg/mL. For the same compound, the MTS50 (SAOS-2) was 12.5 µg/mL and the Activity [19] was 65.4%.
Compound `Cc1ccc2cccc(O)c2n1` [8-HYDROXY QUINALDINE] has an Activity (K562 [1]) of 34.46% and an Activity (T47D [2]) of 46.54%.
`CCOc1cccc2ccc(C)nc12` showed an Activity (K562 [1]) of 21.38% and an Activity (T47D [2]) of 63.43%.
Work on `Cc1ccc2cccc(OCCN3CCCCC3)c2n1` yielded an Activity (K562 [1]) of 27.43% and an Activity (T47D [2]) of 69.2%.
`COc1cccc2ccc(C)nc12` showed an Activity (K562 [1]) of 27.15% and an Activity (T47D [2]) of 37.92%.
For `Oc1cccc2cccnc12` [OXYQUINOLINE], the Activity (K562 [1]) was 26.66% and the Activity (T47D [2]) was 52.6%.
